{
  "source": "paper PMC5413378",
  "about": "(Cancer research, 2017)",
  "key": {"BRD2, BRD3 and BRD4": {"tested_on": "BRD2, BRD3 and BRD4", "test": "BET protein depletion by immunoblotting in TNBC cell lines", "format": "cell-based, human", "conditions": "for concentration giving near-complete depletion of BRD2-4 proteins / effect on BET protein levels: TNBC cell lines; for effect on BET protein levels: immunoblotting"}, "MDA-MB-468 cells": {"tested_on": "MDA-MB-468 cells", "test": "Proteomic profiling", "format": "cell-based, human", "conditions": "2 h"}, "TNBC cell lines [1]": {"tested_on": "TNBC cell lines", "test": "CellTiter Glo cell viability assay in a panel of 13 TNBC cell lines", "format": "cell-based, human", "conditions": "for IC50: read-out: IC50 growth inhibition, in 9 of the 13 cell lines, 4 days"}, "[2]": {"tested_on": "caspase-3 and poly(ADP-ribose) polymerase (PARP)", "test": "Caspase-3 and PARP cleavage by immunoblotting", "format": "cell-based, human", "conditions": "as low as"}, "MCL1": {"tested_on": "MCL1", "test": "MCL1 expression by qRT-PCR and immunoblotting", "format": "cell-based, human", "conditions": "for expression of BRD2 and MCL1: MDA-MB-468 cells, 12 h immunoblotting, JQ1 2000 nM, dBET1 500 nM"}, "TNBC cell lines [3]": {"tested_on": "TNBC cell lines", "format": "cell-based, human"}, "WHIM24 PDX model": {"tested_on": "WHIM24 PDX model", "test": "WHIM24 PDX efficacy study", "format": "in vivo", "conditions": "for antitumor activity: 3 times per week for 3 weeks; for weight loss or apparent toxicity: WHIM24 model", "in_short": "(§1)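 SCID mice bearing MDA-MB-231 xenografts or serially passaged WHIM24 PDX tumours were randomised once tumours reached 80-200 mm3. Test compound was given IV in 10% PEG400: 3% Cremophor: 87% PBS, 3 times per week for 3 weeks. Tumour size and body weight were measured 2-3 times weekly. Volume was (length×width2)/2, and TGI used group medians. Data are mean ± SEM (n=7-8), with two-tailed t test versus vehicle.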"}, "BET proteins [4]": {"tested_on": "BET proteins", "test": "Pharmacodynamic analysis in WHIM24 tumors", "format": "in vivo, SCID mice"}, "[5]": {"test": "Pharmacokinetics in WHIM24 tumor-bearing mice", "format": "in vivo", "conditions": "single dose 10 mg/kg, at 1 and 3 h; concentrations diminished rapidly"}, "[6]": {"tested_on": "MDA-MB-453 xenograft model", "test": "MDA-MB-453 xenograft efficacy study", "format": "in vivo", "conditions": "for weight loss or apparent toxicity: MDA-MB-453 model", "in_short": "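Five million MDA-MB-453 cells were implanted subcutaneously in SCID mice, which were randomised at tumour size 80-200 mm3. Dosing was IV in 10% PEG400: 3% Cremophor: 87% PBS, or oral in 2% TPGS: 98% PEG200. Tumours and body weight were measured every 2-3 days. Volume was (length×width2)/2, and TGI (%) = (Vc-Vt)/(Vc-Vo)×100 using medians. Two-tailed t test versus vehicle; n=7-8.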"}, "[7]": {"tested_on": "MDA-MB-231 xenograft model", "test": "MDA-MB-231 xenograft efficacy study", "format": "in vivo", "conditions": "for antitumor activity: IV; for weight loss or overt toxicity: MDA-MB-231 model", "in_short": "as §1"}, "[8]": {"tested_on": "MDA-MB-468 xenograft model", "test": "MDA-MB-468 xenograft efficacy study", "format": "in vivo, SCID mice", "conditions": "10 mg/kg, IV, 3 times per week for 2-3 weeks"}, "[9]": {"test": "PK analysis in MDA-MB-231 xenograft model", "format": "in vivo, mice", "conditions": "MDA-MB-231 model"}, "[10]": {"test": "PK analysis in MDA-MB-468 xenograft model", "format": "in vivo, mice", "conditions": "MDA-MB-468 model"}, "normal mouse tissues": {"tested_on": "normal mouse tissues", "test": "Toxicity in immune-competent Balb/c mice", "format": "in vivo", "conditions": "5 mg/kg intravenously, daily, 5 days a week for 2 weeks", "in_short": "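Immune-competent Balb/c mice received test compound intravenously, daily, 5 days a week for 2 weeks. Animals were sacrificed at the end of treatment, and tissues were examined for damage.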"}, "BRD4": {"molecular_target": "BRD4 (Mus musculus, UniProt Q9ESU6)", "test": "BRD4 protein in mouse liver tissue", "format": "in vivo", "conditions": "single dose 5 mg/kg"}, "BET proteins [11]": {"tested_on": "BET proteins", "test": "PD analysis in MDA-MB-231 xenograft tumors", "format": "in vivo, SCID mice", "conditions": "single dose 5 mg/kg, 1-3 h post drug exposure"}, "BET proteins [12]": {"tested_on": "BET proteins", "test": "PD analysis in MDA-MB-468 xenograft tumors", "format": "in vivo, SCID mice", "conditions": "single dose 5 mg/kg, 1-3 h post drug exposure"}, "BET proteins [13]": {"molecular_target": "BET proteins", "test": "Binding to BET proteins"}, "TNBC cell lines [14]": {"tested_on": "TNBC cell lines", "test": "Annexin V-PI apoptosis flow cytometry analysis", "format": "cell-based, human"}},
  "data": [
    {"smiles": "CCn1nc(C2CC2)cc1Nc1nc(C(=O)NCCCOCCOCCOCCCNc2cccc3c2C(=O)N(C2CCC(=O)NC2=O)C3=O)nc2[nH]c3cc(-c4c(C)noc4C)c(OC)cc3c12", "note": "(stereo not drawn) [BETd-246]", "values": [
      {"measurement": "concentration giving near-complete depletion of BRD2-4 proteins", "setting": "BRD2, BRD3 and BRD4; 1 h treatment", "result": "30 to 100", "unit": "nM"},
      {"measurement": "concentration giving near-complete depletion of BRD2-4 proteins", "setting": "BRD2, BRD3 and BRD4; 3 h treatment", "result": "10 to 30", "unit": "nM"},
      {"measurement": "decrease of BRD2, BRD3 and BRD4 protein levels", "setting": "MDA-MB-468 cells; 100 nM, MDA-MB-468, p<0.05, only proteins decreased out of ~5500 quantified", "result": "≥ 2", "unit": "fold"},
      {"measurement": "IC90", "setting": "TNBC cell lines [1]; in 7 of the 13 cell lines", "result": "< 100", "unit": "nM"},
      {"measurement": "IC50", "setting": "TNBC cell lines [1]", "result": "< 10", "unit": "nM"},
      {"measurement": "lowest concentration giving profound cleavage of caspase-3 and PARP", "setting": "[2]", "result": 10, "unit": "nM"},
      {"measurement": "lowest concentration giving significant down-regulation of MCL1 mRNA", "setting": "MCL1; as low as, MDA-MB-468, 8 h, qRT-PCR", "result": 10, "unit": "nM"},
      {"measurement": "synergy in combination with BM-1197, ABT-263 and A-1155463", "setting": "TNBC cell lines [3]; in 6 of the 7 cell lines", "result": "Modest to strong synergy"},
      {"measurement": "strong synergistic induction of apoptosis in combination with ABT-199", "setting": "TNBC cell lines [3]; panel of TNBC cell lines", "result": "only observed in MDA-MB-468"},
      {"measurement": "antitumor activity", "setting": "WHIM24 PDX model; 5 mg/kg, IV", "result": "effectively inhibited WHIM24 tumor growth"},
      {"measurement": "antitumor activity", "setting": "WHIM24 PDX model; 10 mg/kg, during treatment", "result": "partial tumor regression"},
      {"measurement": "weight loss or apparent toxicity", "setting": "WHIM24 PDX model", "result": "Neither BETi-211 nor BETd-246 caused significant weight loss"},
      {"measurement": "MCL1 protein levels in tumors", "setting": "BET proteins [4]; as early as 3 h after treatment", "result": "markedly reduced"},
      {"measurement": "duration of BET protein reduction in tumors", "setting": "BET proteins [4]; single IV dose 10 mg/kg", "result": "at least 9 h"},
      {"measurement": "reduction of the levels of BET proteins in tumors", "setting": "BET proteins [4]; single IV dose 10 mg/kg, as early as 1 h", "result": "> 80", "unit": "%"},
      {"measurement": "drug exposure in plasma and WHIM24 tumors", "setting": "[5]", "result": "reasonable drug exposure"},
      {"measurement": "weight loss or apparent toxicity", "setting": "[6]", "result": "No significant weight loss"},
      {"measurement": "antitumor activity", "setting": "[7]; 10 mg/kg, 3 times per week for 2-3 weeks", "result": "very limited"},
      {"measurement": "weight loss or overt toxicity", "setting": "[7]", "result": "Neither BETd-246 nor BETd-260 caused significant weight loss"},
      {"measurement": "antitumor activity", "setting": "[8]", "result": "no antitumor activity"},
      {"measurement": "drug exposure in plasma and xenograft tumor tissue", "setting": "[9]", "result": "very limited drug exposure"},
      {"measurement": "drug exposure in plasma and xenograft tumor tissue", "setting": "[10]", "result": "very limited drug exposure"},
      {"measurement": "toxicity in normal mouse tissues", "setting": "normal mouse tissues", "result": "no significant toxicity"},
      {"measurement": "BRD4 protein in mouse liver tissue", "setting": "BRD4", "result": "effectively reduce BRD4 protein"}
    ]},
    {"smiles": "CCn1nc(C2CC2)cc1Nc1nc(C(=O)NCCCCCc2cccc3c2CN(C2CCC(=O)NC2=O)C3=O)nc2[nH]c3cc(-c4c(C)noc4C)c(OC)cc3c12", "note": "(stereo not drawn) [BETd-260]", "values": [
      {"measurement": "effect on BET protein levels", "setting": "BRD2, BRD3 and BRD4", "result": "potently depleted BET proteins at low nanomolar concentrations"},
      {"measurement": "times more potent than BETd-246 in growth inhibition", "setting": "TNBC cell lines [1]; TNBC cells", "result": "2-7 times"},
      {"measurement": "antitumor activity", "setting": "[7]; 5 mg/kg, 3 times per week for 3 weeks, compared with BETd-246 at 10 mg/kg", "result": "much stronger antitumor activity than BETd-246"},
      {"measurement": "weight loss or overt toxicity", "setting": "[7]", "result": "Neither BETd-246 nor BETd-260 caused significant weight loss"},
      {"measurement": "drug exposure in plasma and xenograft tumor tissue", "setting": "[9]", "result": "much higher than that of BETd-246"},
      {"measurement": "drug exposure in plasma and xenograft tumor tissue", "setting": "[10]", "result": "much higher than that of BETd-246"},
      {"measurement": "BET protein levels in xenograft tumors", "setting": "BET proteins [11]", "result": "effectively reduced BET protein levels"},
      {"measurement": "BET protein levels in xenograft tumors", "setting": "BET proteins [12]", "result": "effectively reduced BET protein levels"}
    ]},
    {"smiles": "CCn1nc(C2CC2)cc1Nc1nc(COC)nc2[nH]c3cc(-c4c(C)noc4C)c(OC)cc3c12", "note": "[BETi-211]", "values": [
      {"measurement": "Ki", "setting": "BET proteins [13]", "result": "< 1", "unit": "nM"},
      {"measurement": "times more potent than RX-37, JQ-1, OTX-015 or IBET-762", "setting": "BET proteins [13]", "result": "10-100 times"},
      {"measurement": "effect on BET protein levels", "setting": "BRD2, BRD3 and BRD4", "result": "did not degrade BET proteins"},
      {"measurement": "increase of BRD2 protein level", "setting": "MDA-MB-468 cells; 1000 nM, MDA-MB-468", "result": 2, "unit": "fold"},
      {"measurement": "growth inhibition", "setting": "TNBC cell lines [1]; at 2.5 μM, achieved in 2 of the 13 cell lines", "result": "≥ 90", "unit": "%"},
      {"measurement": "IC50", "setting": "TNBC cell lines [1]", "result": "< 1000", "unit": "nM"},
      {"measurement": "apoptosis induction", "setting": "TNBC cell lines [14]; 1000 nM, 48 h treatment", "result": "3-25%"},
      {"measurement": "synergism with either BM-1197 or ABT-263", "setting": "TNBC cell lines [3]", "result": "No clear synergism"},
      {"measurement": "weight loss or apparent toxicity", "setting": "WHIM24 PDX model", "result": "Neither BETi-211 nor BETd-246 caused significant weight loss"},
      {"measurement": "tumor growth inhibition", "setting": "[6]; 50 mg/kg, daily, 5 days a week for 2 weeks", "result": "failed to achieve tumor growth inhibition"},
      {"measurement": "weight loss or apparent toxicity", "setting": "[6]", "result": "No significant weight loss"}
    ]},
    {"smiles": "Cc1sc2c(c1C)C(c1ccc(Cl)cc1)=N[C@@H](CC(=O)OC(C)(C)C)c1nnc(C)n1-2", "note": "[JQ1]", "values": [
      {"measurement": "expression of BRD2 and MCL1", "setting": "MCL1", "result": "increased expression of BRD2 and MCL1"}
    ]},
    {"smiles": "O=C1CCC(N2C(=O)c3ccccc3C2=O)C(=O)N1", "note": "(stereo not drawn) [Thalidomide, thalidomide, reference compound]", "values": [
      {"measurement": "effect on BET protein levels", "setting": "BRD2, BRD3 and BRD4", "result": "no significant effect"},
      {"measurement": "effect on apoptosis induction and cell proliferation", "setting": "TNBC cell lines [14]; alone", "result": "no significant effect"}
    ]},
    {"smiles": "Cc1sc2c(c1C)C(c1ccc(Cl)cc1)=N[C@@H](CC(=O)NCCCCNC(=O)COc1cccc3c1C(=O)N(C1CCC(=O)NC1=O)C3=O)c1nnc(C)n1-2", "note": "(stereo partly drawn) [dBET1, reference compound]", "values": [
      {"measurement": "BET protein depletion", "setting": "BRD2, BRD3 and BRD4; 500 nM, MDA-MB-468 cells, 12 h", "result": "effectively depleted BET proteins"},
      {"measurement": "expression of BRD2 and MCL1", "setting": "MCL1", "result": "downregulated MCL1 expression"}
    ]}
  ]
}
